The source of these data is ChEMBL document CHEMBL1129963, “Sulfonimidamide analogs of oncolytic sulfonylureas” (J Med Chem, 1997).

The structures appear in SMILES notation. Converted amounts (≈) assume the structure as drawn.

One data set relates to CCRF-CEM. Description: In vitro cytotoxicity against CCRF-CEM cells. The data set is classed as functional, cell-based. As to conditions: Homo sapiens. In a few lines:
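CCRF-CEM cells were grown in culture for 72 h with compound. The value is the concentration that inhibited growth to 50% of control growth.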

The subject of data set [1] is Mus musculus. Description: In vivo antitumor activity of compound against subaxillary implanted 6C3HED lymphosarcoma implanted in C3H mice at a dose of 75 mg/kg administered perorally twice daily for a period of 8 days. The data set is classed as functional. The note with it: 192 h, route oral. An outline of the steps:
(§1)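 6C3HED lymphosarcoma was carried in C3H mice. Compound was dosed at the stated route and schedule for 8 days (daily, twice daily, or days 1, 3, 5, 7) and tumor growth inhibition was scored against controls. The table value is the lowest dose giving >80% inhibition, or the highest dose tested. Deaths per group were recorded.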

The test system of data set [2] is Mus musculus. As to the kind of experiment: In vivo antitumor activity of compound against subaxillary implanted 6C3HED lymphosarcoma implanted in C3H mice at a dose of 243 mg/kg administered intraperitoneally daily for a period of 8 days. The note with it: ip, 192 h, route intraperitoneal. Type of data set: functional. In a few lines:
as §1

For data set [3], the system named is Mus musculus. Description: In vivo antitumor activity against subaxillary implanted 6C3HED lymphosarcoma implanted in C3H mice at a dose of 300 mg/kg administered perorally twice daily for a period of 8 days. Type of data set: functional. The note with it: 192 h, route oral. In a few lines: as §1
Data set [4] relates to Mus musculus. Description: In vivo antitumor activity of compound against subaxillary implanted 6C3HED lymphosarcoma implanted in C3H mice at a dose of 50 mg/kg administered perorally twice daily for a period of 8 days. As to conditions: 192 h, route oral. Type of data set: functional. An outline of the steps: as §1
Data set [5] concerns Mus musculus. As to the kind of experiment: In vivo antitumor activity against subaxillary implanted 6C3HED lymphosarcoma implanted in C3H mice at a dose of 150 mg/kg administered perorally twice daily for a period of 8 days. Type of data set: functional. As to conditions: for inhibition in vivo at 150 mg/kg: Mus musculus, 6C3HED, po, 192 h. An outline of the steps:
as §1

For data set [6], the system named is Mus musculus. As to the kind of experiment: In vivo antitumor activity of compound against subaxillary implanted 6C3HED lymphosarcoma implanted in C3H mice at a dose of 200 mg/kg administered perorally twice daily for a period of 8 days. The data set is classed as functional. As to conditions: 192 h, route oral. In a few lines:
as §1

In data set [7] the test system is Mus musculus. Description: In vivo antitumor activity of compound against subaxillary implanted 6C3HED lymphosarcoma implanted in C3H mice at a dose of 150 mg/kg administered intraperitoneally daily for a period of 8 days. Type of data set: functional. The note with it: ip, 192 h, route intraperitoneal. In a few lines:
as §1

The nature of data set [8]: Metabolic breakdown to the o-sulfate of p-chloroaniline (2-amino-5-chlorophenyl sulfate) by giving 100 mg/kg oral doses of the compound. The data set is classed as ADME, organism-based. Further details: dose 100 mg/kg, route oral. As to conditions: in vivo. In a few lines: (§2)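 Groups of two to four mice received single 100 mg/kg oral doses of each compound. Urine was pooled over 0-24 h, and the 2-amino-5-chlorophenyl sulfate excreted in 24 h per mouse was quantified as the marker of p-chloroaniline release.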

In data set [9] the test system is Mus musculus. As to the kind of experiment: In vivo antitumor activity against subaxillary implanted 6C3HED lymphosarcoma implanted in C3H mice at a dose of 300 mg/kg administered perorally daily for a period of 8 days. Type of data set: functional. The note with it: 192 h, route oral. An outline of the steps:
as §1

Data set [10] deals with Mus musculus. Description: In vivo antitumor activity of compound against subaxillary implanted 6C3HED lymphosarcoma implanted in C3H mice at a dose of 25 mg/kg administered perorally twice daily for a period of 8 days. As to conditions: 192 h, route oral. Type of data set: functional. In a few lines: as §1
Data set [11] deals with Mus musculus. Description: In vivo antitumor activity of compound against subaxillary implanted 6C3HED lymphosarcoma implanted in C3H mice at a dose of 300 mg/kg administered intraperitoneally daily for a period of 8 days. Type of data set: functional. The note with it: ip, 192 h, route intraperitoneal. An outline of the steps:
as §1

Data set [12] is described as follows: % dose converted to 2-amino-5-chlorophenyl sulfate. Type of data set: ADME. An outline of the steps: as §2
Data set [13] is described as follows: % dose converted to 4-(S-amino-N-{[(4-chlorophenyl)amino]carbonyl}sulfonimidoyl)benzoic acid (compound 41). The data set is classed as ADME.

By IC50 is commonly meant the point on the concentration scale where inhibition reaches its midpoint. What is called inhibition in vivo is the change of the read-out against control, counted positive when it falls. Higher therefore signals a strong effect. `Cc1ccc([S+]([O-])(=NC(=O)Nc2ccc(Cl)cc2)NCC(C)C)cc1` (stereo not given) gave a 50% inhibitory concentration (IC50) in the data set on CCRF-CEM of 0.7 mg/L (≈ 1.84 µM). In the data set with Mus musculus [1], the inhibition in vivo at 75 mg/kg stood at 85%.
`N[S+]([O-])(=NC(=O)Nc1ccc(Cl)cc1)c1ccc(C(=O)O)cc1` (stereo not given): the inhibition in vivo at 243 mg/kg in the data set with Mus musculus [2] came to 0%.
As to `Cc1ccc([S+](N)([O-])=NC(=O)Nc2ccc(OCc3ccccc3)cc2)cc1` (stereo not given), in the data set on CCRF-CEM, the IC50 was over 20 mg/L. This compound also registered an inhibition in vivo at 300 mg/kg in the data set on Mus musculus [3] of 5%.
Compound `Cc1ccc([S+]([O-])(=NC(=O)Nc2ccc(Cl)cc2)NCCCO)cc1` (stereo not given) returned an IC50 in the data set with CCRF-CEM of over 20 mg/L. Moreover, in the data set on Mus musculus [3], the inhibition in vivo at 300 mg/kg is 89%.
Turning to `N[S+]([O-])(=NC(=O)Nc1ccc(Cl)cc1)c1ccc(Cl)cc1` (stereo not given), 12.3 mg/L (≈ 35.7 µM) corresponded to half-maximal inhibition with CCRF-CEM (IC50). In the data set on Mus musculus [4], this compound registered an inhibition in vivo at 50 mg/kg of 80%.
The compound `Cc1ccc([S+](N)([O-])=NC(=O)Nc2ccc(F)cc2)cc1` (stereo not given) displayed an IC50 with CCRF-CEM of over 20 mg/L. This compound came in with an inhibition in vivo at 300 mg/kg in the data set on Mus musculus [3] of 0%.
`CCN[S+]([O-])(=NC(=O)Nc1ccc(Cl)cc1)c1ccc(C)cc1` (stereo not given): the IC50 with CCRF-CEM amounted to 13.8 mg/L (≈ 39.2 µM). The compound further yielded an inhibition in vivo at 150 mg/kg with Mus musculus [5] of 87%.
In the data set on CCRF-CEM, `Cc1cc(C)cc([S+](N)([O-])=NC(=O)Nc2ccc(Cl)cc2)c1` (stereo not given) gave an IC50 of 20 mg/L (≈ 59.2 µM). For the same compound, in the data set on Mus musculus [6], at 200 mg/kg the inhibition in vivo was 77%.
As to `N[S+]([O-])(=NC(=O)Nc1ccc(Cl)cc1)c1ccc2c(c1)CCC2` (stereo not given), in the data set with CCRF-CEM, the IC50 was over 20 mg/L. Also, the inhibition in vivo at 150 mg/kg with Mus musculus [7] amounted to 86%. For the same compound, in data set [8], the Activity was under 0.15 µM.
As for `CCCN[S+]([O-])(=NC(=O)Nc1ccc(Cl)cc1)c1ccc(C)cc1` (stereo not given), the IC50 with CCRF-CEM is 10.9 mg/L (≈ 29.8 µM). In the data set on Mus musculus [9], this compound showed an inhibition in vivo at 300 mg/kg of 69%.
Take `Cc1ccc([S+]([O-])(=NC(=O)Nc2ccc(Cl)cc2)NC(C)C)cc1` (stereo not given): in the data set on CCRF-CEM, the IC50 was determined as 1.4 mg/L (≈ 3.83 µM). This compound also registered an inhibition in vivo at 75 mg/kg in the data set on Mus musculus [1] of 86%.
`Cc1ccc([S+](N)([O-])=NC(=O)Nc2ccc(Cl)c(Cl)c2)cc1` (stereo not given) registered an IC50 in the data set with CCRF-CEM of over 20 mg/L. For the same compound, in the data set on Mus musculus [3], testing at 300 mg/kg gave an inhibition in vivo of 14%.
Take `CCc1ccc([S+](N)([O-])=NC(=O)Nc2ccc(Cl)cc2)cc1` (stereo not given): the IC50 in the data set on CCRF-CEM was over 20 mg/L. In addition, the inhibition in vivo at 25 mg/kg in the data set on Mus musculus [10] is 91%.
As to `CC(=O)N(C(=O)N=[S+]([O-])(c1ccc(C)cc1)N(C)C(C)=O)c1ccc(Cl)cc1` (stereo not given), the IC50 with CCRF-CEM amounted to 5.6 mg/L (≈ 13.3 µM). The compound also registered an inhibition in vivo at 150 mg/kg in the data set with Mus musculus [5] of 83%.
In the data set with CCRF-CEM, `Cc1ccc([S+](N)([O-])=NC(=O)Nc2ccc(O)cc2)cc1` (stereo not given) came in with an IC50 of over 20 mg/L. For the same compound, the inhibition in vivo at 300 mg/kg in the data set on Mus musculus [11] came out at 11%.
Compound `Cc1ccc([S+]([O-])(=NC(=O)Nc2ccc(Cl)cc2)NCCc2ccccc2)cc1` (stereo not given) registered an IC50 with CCRF-CEM of 5.3 mg/L (≈ 12.4 µM). For the same compound, the inhibition in vivo at 300 mg/kg in the data set on Mus musculus [3] amounted to 48%.
Turning to `Cc1ccc(NC(=O)N=[S+](N)([O-])c2ccc(C)cc2)cc1` (stereo not given), the IC50 in the data set on CCRF-CEM is over 20 mg/L. In the data set with Mus musculus [9], this compound came in with an inhibition in vivo at 300 mg/kg of 40%.
In general, Inhibition refers to the change of the read-out against control, counted positive when it falls. `Cc1ccc([S+](N)([O-])=NC(=O)Nc2ccc(Cl)cc2)cc1` (stereo in doubt; 16(+)): in the data set on Mus musculus [5] (route oral, 150 mg/kg), the Inhibition worked out at 5%. The Dose converted in data set [12] is under 0.3%; in data set [13] it was 17%.
`Cc1ccc([S+]([O-])(=NC(=O)Nc2ccc(Cl)cc2)NCc2ccccc2)cc1` (stereo not given) gave an IC50 in the data set on CCRF-CEM of 8.7 mg/L (≈ 21 µM). The inhibition in vivo at 300 mg/kg in the data set on Mus musculus [3] was 87%.
Turning to `CCCCN[S+]([O-])(=NC(=O)Nc1ccc(Cl)cc1)c1ccc(C)cc1` (stereo not given), it took 0.4 mg/L (≈ 1.05 µM) to reach half-maximal inhibition in the data set with CCRF-CEM (IC50). Further, the inhibition in vivo at 150 mg/kg with Mus musculus [5] was found to be 88%.
The compound `Cc1ccc([S+](N)([O-])=NC(=O)Nc2ccc(C(F)(F)F)cc2)cc1` (stereo not given) displayed an IC50 in the data set with CCRF-CEM of over 20 mg/L.
In the case of `CCCC[S+]([O-])(=NC(=O)Nc1ccc(Cl)cc1)NC` (stereo not given), the IC50 with CCRF-CEM was over 20 mg/L. In the data set with Mus musculus [11], the inhibition in vivo at 300 mg/kg stood at 7%.
On to `N[S+]([O-])(=NC(=O)Nc1ccc(Cl)cc1)c1ccc(Br)cc1` (stereo not given), for which, in the data set with CCRF-CEM, the midpoint of inhibition, the IC50, lay at 10.6 mg/L (≈ 27.3 µM). The compound also gave an inhibition in vivo at 150 mg/kg in the data set with Mus musculus [5] of 89%.
Turning to `CN[S+]([O-])(=NC(=O)Nc1ccc(Cl)cc1)c1ccc2c(c1)CCC2` (stereo not given), the IC50 in the data set with CCRF-CEM worked out at 10.8 mg/L (≈ 29.7 µM). In the data set with Mus musculus [5], the inhibition in vivo at 150 mg/kg was 75%.
In the data set with CCRF-CEM, `Cc1cc([S+](N)([O-])=NC(=O)Nc2ccc(Cl)cc2)cc(C)c1Cl` (stereo not given) displayed an IC50 of 6.2 mg/L (≈ 16.7 µM). In the data set with Mus musculus [3], this compound gave an inhibition in vivo at 300 mg/kg of 0%.
